# Measurements reported in ChEMBL document CHEMBL1128471, “Reversible inhibitors of the gastric (H+/K+)-ATPase. 4. Identification of an inhibitor with an intermediate duration of action” (J Med Chem, 1995).
# Experiments:
# [1] = test system: Canis familiaris; assay: Mean percent peak inhibition of histamine-stimulated gastric acid secretion in the heidenhain pouch dog following a single dose of 1 umol/kg through iv administration.; assay type: functional; conditions: Canis lupus familiaris, Stomach
# [2] = test system: Canis familiaris; assay: Mean percent peak inhibition of histamine-stimulated gastric acid secretion in the heidenhain pouch dog following a single dose of 4 umol/kg through oral administration.; assay type: functional; conditions: Canis lupus familiaris, Stomach
# [3] = target: Potassium-transporting ATPase (Sus scrofa, UniProt P19156); assay: (§1) Inhibition of K+ -stimulated gastric ATPase activity was measured using lyophilized gastric vesicles at pH 7; assay type: tissue-based, Stomach
# Procedure, shortened: (§2)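 K+-stimulated ATPase activity was measured in lyophilized (permeabilized) gastric vesicles at pH 7. The value is an IC50, or percent inhibition at the stated concentration where no IC50 could be determined.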
# [4] = target: T1, Potassium-transporting ATPase (Rattus norvegicus) (UniProt P09626+P18598); assay: Inhibition of pentagastrin-stimulated gastric acid secretion in the anesthetized rat after iv administration; assay type: functional, organism-based; conditions: Stomach
# Procedure, shortened: (§3)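 Anesthetized, lumen-perfused rats were given pentagastrin to stimulate gastric acid secretion, and compounds were given iv. The value is an ED50 (µmol/kg iv) with 95% confidence limits, or percent inhibition ± SEM at a single 10 µmol/kg iv dose.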
# [5] = target: T1, Potassium-transporting ATPase (Rattus norvegicus); assay: Inhibition of pentagastrin-stimulated gastric acid secretion at a single dose of 10 umol/kg.; assay type: functional; conditions: Stomach; procedure, shortened: as §3
# [6] = target: Potassium-transporting ATPase (Sus scrofa) (UniProt P18434+P19156); assay: as §1; assay type: tissue-based; design: concentration or dose not given beside the values; conditions: Stomach; concentration not given here; procedure, shortened: as §2
# Chain of Potassium-transporting ATPase (P18434 whole entry): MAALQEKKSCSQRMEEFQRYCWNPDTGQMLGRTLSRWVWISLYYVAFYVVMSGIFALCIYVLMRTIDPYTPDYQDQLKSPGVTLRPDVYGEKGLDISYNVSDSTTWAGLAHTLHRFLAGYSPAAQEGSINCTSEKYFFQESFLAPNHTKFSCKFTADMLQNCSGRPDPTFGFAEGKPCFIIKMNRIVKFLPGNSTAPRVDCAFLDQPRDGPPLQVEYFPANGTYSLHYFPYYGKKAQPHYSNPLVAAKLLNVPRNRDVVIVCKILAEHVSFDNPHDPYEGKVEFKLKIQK
# Chain of Potassium-transporting ATPase (P19156 whole entry): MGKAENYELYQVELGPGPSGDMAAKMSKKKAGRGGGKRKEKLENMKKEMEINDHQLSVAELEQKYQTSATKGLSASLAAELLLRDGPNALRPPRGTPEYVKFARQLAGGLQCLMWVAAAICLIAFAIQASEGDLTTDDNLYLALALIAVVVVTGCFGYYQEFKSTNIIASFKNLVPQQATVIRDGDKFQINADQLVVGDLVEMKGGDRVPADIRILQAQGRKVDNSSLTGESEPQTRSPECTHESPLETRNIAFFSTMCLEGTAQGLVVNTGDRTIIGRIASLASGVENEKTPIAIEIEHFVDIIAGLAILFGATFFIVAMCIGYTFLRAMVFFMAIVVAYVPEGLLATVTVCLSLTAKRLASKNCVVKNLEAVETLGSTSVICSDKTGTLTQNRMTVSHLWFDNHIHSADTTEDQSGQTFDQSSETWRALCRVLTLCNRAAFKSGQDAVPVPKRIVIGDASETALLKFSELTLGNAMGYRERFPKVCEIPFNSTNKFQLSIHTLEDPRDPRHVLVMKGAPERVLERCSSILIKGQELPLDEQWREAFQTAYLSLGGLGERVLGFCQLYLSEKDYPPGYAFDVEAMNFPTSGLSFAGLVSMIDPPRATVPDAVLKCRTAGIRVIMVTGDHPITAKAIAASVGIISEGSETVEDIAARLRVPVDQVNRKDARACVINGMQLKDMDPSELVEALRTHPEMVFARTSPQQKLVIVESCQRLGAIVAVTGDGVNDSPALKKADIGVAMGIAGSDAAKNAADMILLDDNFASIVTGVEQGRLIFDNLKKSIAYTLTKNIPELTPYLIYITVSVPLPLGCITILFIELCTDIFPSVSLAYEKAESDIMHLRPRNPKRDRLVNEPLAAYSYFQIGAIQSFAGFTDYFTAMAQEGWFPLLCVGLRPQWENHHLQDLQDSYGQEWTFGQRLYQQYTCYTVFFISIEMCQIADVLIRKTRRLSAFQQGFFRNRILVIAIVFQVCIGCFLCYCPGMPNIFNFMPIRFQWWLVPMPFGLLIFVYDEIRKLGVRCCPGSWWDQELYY
Structure (SMILES),inhibition in vivo at 1 µmol/kg [1],inhibition in vivo at 4 µmol/kg [2],IC50 [3],ED50 [4],inhibition [5],inhibition [6]
CCCC(=O)c1cnc2c(OC)cccc2c1Nc1ccc(F)cc1C,36%,64%,2300 nM,3.9 µmol/kg,,
CCCC(=O)c1cnc2ccccc2c1Nc1ccccc1C,,,,5.45 µmol/kg,,
CCCC(=O)c1cnc2c(C)cccc2c1Nc1ccc(OC)cc1OC,41%,,2400 nM,3.9 µmol/kg,,
CCCC(=O)c1cnc2c(OC)cccc2c1Nc1cccc(C)c1C,77%,67%,1400 nM,,60%,
CCCC(=O)c1cnc2c(OC)cccc2c1Nc1ccccc1OCC,,,2000 nM,4.9 µmol/kg,,
CCC(=O)c1cnc2c(Oc3ccccn3)cccc2c1Nc1c(C)cccc1C,81%,,4700 nM,,77%,
Cc1cc(O)ccc1Nc1c(C(=O)C(C)C)cnc2c(CO)cccc12,47%,,36 nM,1.72 µmol/kg,,
CCCC(=O)c1cnc2c(OCCOC)cccc2c1Nc1ccc(F)cc1C,65%,46%,3500 nM,2.91 µmol/kg,,
CCCC(=O)c1cnc2c(CO)cccc2c1Nc1ccccc1C,39%,56%,,1.72 µmol/kg,,
COCCOc1cccc2c(Nc3ccccc3C)c(C(=O)C(C)C)cnc12,65%,86%,1400 nM,3.61 µmol/kg,,
CCCC(=O)c1cnc2c(OC)cccc2c1Nc1ccccc1CC,77%,85%,890 nM,2.35 µmol/kg,,
CCCC(=O)c1cnc2c(OC)cccc2c1Nc1cc(F)cc(F)c1,,,,,,63%
CCCC(=O)c1cnc2c(OC)cccc2c1Nc1ccc(N2CCCC2)cc1C,,,,,0%,5%
CCC(=O)c1cnc2c(CO)cccc2c1Nc1ccc(O)cc1C,59%,24%,180 nM,,90%,
CCCC(=O)c1cnc2c(C)cccc2c1Nc1c(C)cccc1C,45%,,3100 nM,2.88 µmol/kg,,
CCCC(=O)c1cnc2c(C(=O)OC)cccc2c1Nc1ccccc1C,,,580 nM,13.4 µmol/kg,,
CCCC(=O)c1cnc2c(OC)cccc2c1Nc1cc(F)c(O)c(F)c1,,,,,,11%
Cc1cc(F)ccc1Nc1c(C(=O)C(C)C)cnc2c(CO)cccc12,59%,42%,,3.57 µmol/kg,,
CCCC(=O)c1cnc2c(OCCCN(C)C)cccc2c1Nc1ccccc1C,14%,,390 nM,,43%,
CCC(=O)c1cnc2c(CO)cccc2c1Nc1ccccc1C,83%,35%,380 nM,,74%,
CCCC(=O)c1cnc2c(OCCO)cccc2c1Nc1ccc(F)cc1C,44%,80%,,2.92 µmol/kg,,
Cc1ccccc1Nc1c(C(=O)C(C)C)cnc2c(CO)cccc12,,,,1.86 µmol/kg,,
CCCC(=O)c1cnc2c(C)cccc2c1Nc1ccc(Cl)cc1C,,,,,,15%

Structure (SMILES),inhibition in vivo at 1 µmol/kg [1],inhibition in vivo at 4 µmol/kg [2],IC50 [3],ED50 [4],inhibition [5],inhibition [6]
CCCC(=O)c1cnc2c(OC)cccc2c1Nc1ccc(OC(=O)CC)cc1C,,45%,19000 nM,,,
CCCC(=O)c1cnc2c(OC)cccc2c1Nc1ccc(O)c(Cl)c1,,,,,,16%
CCCC(=O)c1cnc2c(/C=C/CO)cccc2c1Nc1ccccc1C,17%,,2300 nM,,68%,
CCCC(=O)c1cnc2c(OCCCNC(C)=O)cccc2c1Nc1c(C)cccc1C,86%,40%,1800 nM,,75%,
CCCC(=O)c1cnc2c(CCCO)cccc2c1Nc1ccccc1C,,48%,2600 nM,,63%,
CCCC(=O)c1cnc2c(OC)cccc2c1Nc1ccccc1OC,73%,18%,1500 nM,3.56 µmol/kg,,
CCCC(=O)c1cnc2c(C(C)O)cccc2c1Nc1ccc(O)cc1C (stereo not given),30%,,61 nM,2.74 µmol/kg,,
CCCC(=O)c1cnc2c(C)cccc2c1Nc1cc(C)ccc1OC,,,,,,56%
CCCC(=O)c1cnc2c(Oc3cnccn3)cccc2c1Nc1ccccc1C,49%,43%,2000 nM,2.9 µmol/kg,,
CCC(=O)c1cnc2c(OCCOC)cccc2c1Nc1ccccc1C,80%,66%,780 nM,1.92 µmol/kg,,
CCC(=O)c1cnc2c(OCCO)cccc2c1Nc1ccc(F)cc1C,58%,72%,2000 nM,2.85 µmol/kg,,
CCCC(=O)c1cnc2c(C)cccc2c1Nc1ccccc1OC,,,2200 nM,3.98 µmol/kg,,
CCCC(=O)c1cnc2c(OC)cccc2c1Nc1c(C)cc(O)cc1C,32%,25%,500 nM,6.4 µmol/kg,,
Cc1ccccc1Nc1c(C(=O)C(C)C)cnc2c(OCCO)cccc12,56%,54%,990 nM,2.07 µmol/kg,,
CCCC(=O)c1cnc2c(OC)cccc2c1Nc1ccc(O)c(CN(C)C)c1,,,,,,35%
CCCC(=O)c1cnc2c(F)cccc2c1Nc1ccc(O)cc1C,31%,17%,710 nM,4.66 µmol/kg,,
Cc1cc(F)ccc1Nc1c(C(=O)C(C)C)cnc2c(OCCO)cccc12,66%,75%,1600 nM,4.2 µmol/kg,,
CCCC(=O)c1cnc2c(C=O)cccc2c1Nc1ccccc1C,51%,,1200 nM,,64%,
CCCC(=O)c1cnc2c(OC)cccc2c1Nc1ccc(OC)cc1C,71%,,1270 nM,7.61 µmol/kg,,
CCCC(=O)c1cnc2c(C)cccc2c1Nc1ccccc1C,38%,,3000 nM,3.12 µmol/kg,,
CCCC(=O)c1cnc2c(OCCCN3CCCCC3)cccc2c1Nc1ccccc1C,,,500 nM,,31%,
Cc1ccccc1Nc1c(C(=O)C(C)C)cnc2c(O)cccc12,,,1200 nM,,48%,
CCCC(=O)c1cnc2c(OCCCO)cccc2c1Nc1c(C)cccc1C,,,1210 nM,,75%,

Structure (SMILES),inhibition in vivo at 1 µmol/kg [1],inhibition in vivo at 4 µmol/kg [2],IC50 [3],ED50 [4],inhibition [5],inhibition [6]
CCCC(=O)c1cnc2c(C)cccc2c1Nc1ccc(Cl)cc1Cl,,,,,,31%
CCCC(=O)c1cnc2c(OCCOCCO)cccc2c1Nc1ccccc1C,52%,,,1.89 µmol/kg,,
CCCC(=O)c1cnc2c(OC)cccc2c1Nc1ccc(CO)cc1,,,,,,38%
CCCC(=O)c1cnc2c(OC)cccc2c1Nc1c(C)cc(C)cc1C,,,3100 nM,10.8 µmol/kg,,
CCCC(=O)c1cnc2c(NCCO)cccc2c1Nc1ccccc1C,,,7100 nM,,62%,
CCCC(=O)c1cnc2c(C)cccc2c1Nc1ccc(OC)cc1C,,,1700 nM,4.7 µmol/kg,,
CCCC(=O)c1cnc2c(OCCOCCOCCO)cccc2c1Nc1ccc(F)cc1C,,,3600 nM,,51%,
CCC(=O)c1cnc2c(OCCO)cccc2c1Nc1ccccc1C,82%,82%,760 nM,1.72 µmol/kg,,
CCCC(=O)c1cnc2c(OCCOC)cccc2c1Nc1ccccc1C,51%,81%,,2.75 µmol/kg,,
CCCC(=O)c1cnc2c(OC)cc(O)cc2c1Nc1ccccc1C,,,1300 nM,,63%,
C=CC(O)c1cccc2c(Nc3ccccc3C)c(C(=O)CCC)cnc12 (stereo not given),,,660 nM,,49%,
CCCC(=O)c1cnc2c(C)cccc2c1Nc1ccccc1CC,66%,,2900 nM,3.05 µmol/kg,,
CCCC(=O)c1cnc2c(OCCOCCOCCO)cccc2c1Nc1ccccc1C,20%,78%,,,,
CCCC(=O)c1cnc2c(OCCO)cccc2c1Nc1ccccc1C,64%,96%,,2.4 µmol/kg,,
CCCC(=O)c1cnc2c(OC)cccc2c1Nc1ccc(O)c(F)c1,,,,,,40%
CCCC(=O)c1cnc2c(OC)cccc2c1Nc1c(C)cccc1C,62%,75%,1600 nM,5.24 µmol/kg,,
CCCC(=O)c1cnc2c(OC)cccc2c1Nc1ccc(O)cc1C,76%,46%,210 nM,1.98 µmol/kg,,
CCCC(=O)c1cnc2c(OC)cccc2c1Nc1cc(C)ccc1C,,,2500 nM,,48%,
CCCC(=O)c1cnc2c(OC)cccc2c1Nc1ccccc1C,67%,83%,1700 nM,2.6 µmol/kg,,
CCCC(=O)c1cnc2c(CC(=O)OC)cccc2c1Nc1ccccc1C,,,5400 nM,,43%,
CCCC(=O)c1cnc2c(C(C)O)cccc2c1Nc1ccccc1C (stereo not given),46%,49%,370 nM,3.69 µmol/kg,,
CCCC(=O)c1cnc2c(CO)cccc2c1Nc1ccc(O)cc1C,64%,29%,,2.09 µmol/kg,,
